# Compounds with a hit are over-represented: about 1.9% of the library has one in this group of screens.
# CHRM5 antagonist: blocks acetylcholine activation of human M5 receptor; P08912; CHO-hM5 cells, Fluo-8 calcium fluorescence, ACh EC80; inhibition, % at 3 µM; hit rate 0.59% among 360,000; AID 624040;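 active means inhibition above a per-plate cutoff, the mean of that plate's test compounds plus 3 SD, cut at about 27% in these data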;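 further: 0% = acetylcholine EC80 with DMSO and 100% = DMSO without agonist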
# Target sequence (P08912 whole entry, looked up): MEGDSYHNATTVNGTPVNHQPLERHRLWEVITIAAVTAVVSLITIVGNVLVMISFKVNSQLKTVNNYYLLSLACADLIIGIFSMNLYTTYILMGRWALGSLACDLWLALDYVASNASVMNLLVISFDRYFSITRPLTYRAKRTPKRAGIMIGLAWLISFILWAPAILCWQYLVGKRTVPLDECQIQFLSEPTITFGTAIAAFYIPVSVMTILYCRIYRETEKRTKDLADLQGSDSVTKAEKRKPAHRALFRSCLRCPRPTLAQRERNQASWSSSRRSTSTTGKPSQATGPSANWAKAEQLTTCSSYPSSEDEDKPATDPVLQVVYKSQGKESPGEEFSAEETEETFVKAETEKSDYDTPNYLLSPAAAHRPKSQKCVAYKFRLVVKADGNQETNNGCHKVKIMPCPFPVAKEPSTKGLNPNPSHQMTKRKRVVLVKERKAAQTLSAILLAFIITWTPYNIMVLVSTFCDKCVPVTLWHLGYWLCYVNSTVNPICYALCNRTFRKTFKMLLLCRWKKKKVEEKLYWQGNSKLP
# CHRM5 agonist: agonists of human muscarinic M5 receptor (CHRM5) | P08912 | CHO-K1 hM5 cells, Fluo-8 calcium fluorescence; 0% DMSO wells, 100% maximal acetylcholine response | activation, % at 3 µM | hit rate 0.19% among 360,000;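 active means activation above the run's mean over test compounds plus 3 SD, cut at about 23% in these data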;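 further: signal is peak over basal fluorescence ratio across the kinetic read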
# M4 antag: CHRM4 antagonism in calcium assay. P08173. hit rate 0.73% among 360,000. inhibition, % at 3 µM. CHO-hM4 cells, ACh EC80, Fluo-8 calcium fluorescence;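 active means inhibition above its plate's cutoff, the mean inhibition of sample wells plus 3 SD, cut at about 27% in these data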;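 further: 0% = acetylcholine EC80 with DMSO and 100% = DMSO without agonist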
# CHRM4 PAM: potentiates acetylcholine response at human M4 receptor; P08173; CHO-K1 hM4/Gqi5, Fluo-8 calcium fluorescence, ACh EC20; 0% = ACh EC20, 100% = maximal ACh; activation, % at 3 µM; hit rate 0.4% among 360,000;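 active means activation above its plate's cutoff, the mean activation of sample wells plus 3 SD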
# CHRM4 agonist: CHRM4 agonism in calcium assay; P08173; CHO-K1 hM4/Gqi5, Fluo-8 calcium fluorescence; vehicle 0%, full acetylcholine response 100%; activation, % at 3 µM; hit rate 0.14% among 360,000;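 active means activation above the run mean over all test wells plus 3 SD, cut at about 32% in these data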;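 further: peak over basal fluorescence ratio per well then scaled between controls; 0% = DMSO wells and 100% = acetylcholine at EC100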
# M5 PAM: CHRM5 positive allosteric modulation | P08912 | CHO-K1 hM5, Fluo-8 calcium, ACh EC20 PAM; 0% = ACh EC20, 100% = ACh EC100 | activation, % at 3 µM | hit rate 0.3% among 360,000 | AID 624038;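 active means activation above the run cutoff, the mean activation of all test compounds plus 3 SD, cut at about 18% in these data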
#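 Assay system: CHO-K1 hM5 cells. Also added: acetylcholine at EC20 concentration, added after compound. Dosing: 3 µM, single dose. Times: compound preincubation 140 s before EC20 acetylcholine addition. Signal: Fluo-8 calcium fluorescence. Measure: % activation relative to EC20 and EC100 ACh responses. Repeats: singlicate, one well per test compound.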
# Starred values were filed as active, the others as inactive.
SMILES,CHRM5 antagonist,CHRM5 agonist,M4 antag,CHRM4 PAM,CHRM4 agonist,M5 PAM
COC(=O)c1ccc(/C=N/N2CCN(Cc3ccc(Cl)cc3)CC2)cc1,12.7,-4.0,-1.1,2.2,1.0,-5.3
CCN(CC)CCOC(=O)C(Cc1ccco1)Cc1cccc2ccccc12 (stereo unspecified),28.5*,-16.0,17.4,-14.8,12.5,-27.4
CCCOc1cc(NCc2ccccc2)c2ncn(C(C)C)c2c1,5.1,13.6,-9.2,24.2*,19.8,16.4
CCN(C(=O)COC(=O)c1cc2ccccc2cc1OC)c1c(N)n(Cc2ccccc2)c(=O)[nH]c1=O,11.2,-1.1,-12.8,22.2*,0.9,1.0
c1sc2[n+](c1C13CC4CC(CC(C4)C1)C3)CCS2,-2.1,-8.7,34.3*,-12.3,0.1,-5.8
CCC(Sc1nc2c(cnn2-c2ccc(Cl)cc2)c(=O)[nH]1)C(=O)OC (stereo unspecified),3.4,-0.9,40.5*,-12.5,-0.9,0.1
CCc1ccc(Cn2ncc3c(C(=O)O)cc(C)nc32)cc1,9.7,0.3,33.5*,-15.6,1.4,-3.7
O=C(C[n+]1cc(-c2ccc(Cl)cc2)n2c1CCC2)Nc1nc(-c2ccccc2)cs1,5.6,-4.2,-2.8,-4.2,4.2,-0.8
COc1cccc(CN2CC(C(=O)NCC3CCOCC3)CCC2=O)c1 (stereo unspecified),8.5,-4.4,3.9,-4.1,-0.1,-6.8
CC(=O)Nc1ccc(Nc2c3c4c(cccc4n(C)c2=O)C(=O)c2ccccc2-3)cc1,3.4,1.7,4.9,-8.7,7.7,-8.0
CC[C@H](C)Cc1cn([C@@H](CCCN=C(NC(=O)OC(C)(C)C)NC(=O)OC(C)(C)C)C(=O)NCCCCCCCCCCC(=O)N2CCN(C(=O)OC(C)(C)C)CC2)nn1,6.2,-10.8,35.7*,-13.8,1.2,-5.5
CC(=O)Nc1ccc(C2=NOC(C)(C)C(=O)N2Cc2cccc(C#N)c2)cc1,-1.7,1.4,-11.3,4.0,4.6,-1.8
O=C(NCc1ccccc1)C(=O)Nc1nc(C23CC4CC(CC(C4)C2)C3)cs1,1.7,-0.1,26.1,-8.4,-0.9,-3.7
O=C(Cn1ccc(NC(=O)OCc2ccccc2)nc1=O)NCCc1c[nH]c2ccccc12,12.8,3.1,3.2,-1.2,11.6,-11.9
O=c1c2c(nc3nc(CCc4ccccc4)[nH]n13)CCC2,-5.5,-4.1,-11.5,7.5,-0.6,21.6*
CC(=O)N1CCN(c2ccc(Oc3ccc([N+](=O)[O-])c(C(F)(F)F)c3)cc2)CC1,27.3*,5.0,13.1,-10.9,15.0,-14.2
CCOC(=O)CSc1nc(C)c2ccccc2n1,4.7,0.2,3.5,-4.4,0.2,-2.3
CC1CCc2c(sc3ncnc(SCC(=O)c4ccccc4)c23)C1 (stereo unspecified),0.0,-3.6,-2.2,14.2,0.0,7.2
Cc1c(C(c2ccccc2O)c2c(C)n(C)n(-c3ccccc3)c2=O)c(=O)n(-c2ccccc2)n1C,5.0,0.5,-1.5,12.6,1.1,5.7
CCN1C(=O)/C(=C\N2CCCCCC2)SC1=S,32.0*,-5.9,69.3*,-22.4,1.8,-21.7
C1CC2CN(c3nc4nonc4nc3N3CCSCC3)CCN2C1 (stereo unspecified),0.1,-8.4,9.0,-10.1,0.9,-4.6
COc1ccc(NC(=O)c2cn(-c3ccccc3)nc2-c2ccncc2)cc1,5.3,-4.2,1.2,0.4,3.4,-6.7
Fc1ccc2[nH]c3c(N4CCN(c5ccccc5)CC4)ncnc3c2c1,50.0*,5.4,38.4*,-10.8,25.0,-22.5
CC(OC(=O)/C(C#N)=C/c1ccc(N(C)C)cc1)C(=O)N(C)Cc1ccccc1 (stereo unspecified),11.5,32.2*,6.4,-13.0,19.2,-10.6
Cc1ccc(S(=O)(=O)N(C)C[C@H]2OCc3cnnn3CCCC(=O)N([C@@H](C)CO)C[C@H]2C)cc1,-10.7,0.0,-10.6,-1.9,-0.1,3.6
OC(c1ccc(Cl)c(F)c1)c1ncc(-c2ccc(F)cc2)[nH]1 (stereo unspecified),-1.4,2.6,-6.1,3.3,5.6,2.2
Cn1c2ccccc2c(=O)c2ccc(C#CC3(O)CCCCC3)cc21,16.8,-1.3,10.3,-15.9,37.3*,-41.1
C=CC[C@@H](CC(=O)N(CCO)Cc1ccccc1)C(=O)NC[C@H](OC(=O)[C@@H](CC=C)Cc1ccc(F)cc1)c1ccccc1,12.9,0.7,29.5*,-10.2,27.2,-38.5
